Screening data deposited in PubChem BioAssay by several laboratories.
The list is not random: actives were taken first. Their share in the collection is about 2.5%.
MC4R barr agon: agonists of human melanocortin 4 receptor (MC4R) beta-arrestin; U2OS MC4R beta-arrestin complementation, luminescence; percent of melanotan II response, DMSO zero; activation, % at 8.9 µM; hit rate 0.98% among 360,000;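 active = activation above a per-plate cutoff, the mean activation of sample wells on that plate plus 3 SD, cut at about 8% in these data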
MC4R antagonist: blocks human MC4R cAMP signaling; hit rate 0.48% among 360,000; inhibition, % at 6.5 µM; MC4R-expressing cells, MTII-stimulated cAMP, LANCE TR-FRET;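 active = inhibition above its plate's cutoff, the mean of tested wells on that plate plus 3 SD, cut at about 29% in these data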;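 also: 0% = Melanotan II alone and 100% = Melanotan II plus saturating MCL0020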
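Material: U2OS-MC4R stable cell line | Reagent: Melanotan II challenge after compound preincubation | Doses: One concentration, 6.5 µM nominal | Incubation: 30-min compound preincubation, 1-h Melanotan II challenge, 1-h detection, room temperature | Signal: TR-FRET cAMP assay | Replicates: One well per compound, no replicates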
Rev-erbA mod: modulates human Rev-erb alpha binding to DNA; hit rate 0.79% among 370,000; activity, % at 10 µM; Rev-erbα–FITC-DNA binding, fluorescence polarization, 90 min;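 active = activity above about 14%, limit read from the data; passing the limit was not always enough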;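 also: 0% = DMSO wells with 35 nM protein and 100% = DMSO wells with 750 nM protein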
NTR1 ag: NTR1 (human) agonism; P30989; NTR1-U2OS beta-arrestin-GFP spot imaging, agonist mode; activation, % at 20 µM; hit rate 0.17% among 330,000; AID 493036;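 active = activation at or above 40% of the spot to cytoplasm intensity ratio, with at least 20 cells analyzed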;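 also: 0% = DMSO without peptide and 100% = 100 nM NTR1 peptide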
Target sequence (P30989 whole entry, looked up): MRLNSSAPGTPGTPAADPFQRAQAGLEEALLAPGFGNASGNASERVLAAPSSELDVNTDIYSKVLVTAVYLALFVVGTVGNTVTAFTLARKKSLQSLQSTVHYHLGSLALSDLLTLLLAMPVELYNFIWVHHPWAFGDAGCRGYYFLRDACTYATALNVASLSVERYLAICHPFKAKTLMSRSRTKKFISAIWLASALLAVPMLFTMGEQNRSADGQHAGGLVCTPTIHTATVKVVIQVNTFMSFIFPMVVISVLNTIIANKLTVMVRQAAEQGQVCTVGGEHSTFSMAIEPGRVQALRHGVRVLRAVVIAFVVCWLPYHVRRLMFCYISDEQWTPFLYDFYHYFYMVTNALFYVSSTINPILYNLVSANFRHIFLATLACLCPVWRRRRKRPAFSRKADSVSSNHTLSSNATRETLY
PG9 binder: small molecules binding HIV-1 gp120 antibody PG9 | TR-FRET gp120-PG9 antibody binding | inhibition, % at 6.7 µM | hit rate 0.43% among 360,000 | AID 624416; in the data active = inhibition above about 8.5%
cAMP nonselect: nonselective cAMP signaling inhibitor, MC4R antagonist counter-screen; parental U2OS, forskolin cAMP, LANCE TR-FRET; shares compounds with MC4R antagonist; inhibition, % at 6.5 µM; hit rate 26% among 1,600;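 active = mean inhibition over triplicates above the low-control well mean plus 3 SD, set per campaign, cut at about 13% in these data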;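 also: signal is single emission at 671 nm which falls as cellular cAMP rises; 0% = forskolin-stimulated wells and 100% = buffer without forskolin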
MC4R cAMP antag: human MC4R cAMP antagonism confirmation; shares compounds with MC4R antagonist; MC4R-expressing cells, MTII-stimulated cAMP, TR-FRET; inhibition, % at 6.5 µM; hit rate 27% among 1,600; in the data active = inhibition above about 29%;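 also: 0% = agonist stimulated wells alone and 100% = agonist stimulated wells plus saturating reference antagonist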
* = called active by the depositor; · = no result given; + = active, no number.

SMILES	MC4R barr agon	MC4R antagonist	Rev-erbA mod	NTR1 ag	PG9 binder	cAMP nonselect	MC4R cAMP antag
O=C(NC(=S)Nc1ccc(Br)cn1)c1cccs1	1.1	23.5	-2.8	4.4	0.6	·	·
COc1ccc(CN2CC(C(=O)NCCCN3CCCC(C)C3)CC2=O)cc1 (stereo unspecified)	0.1	33.7*	-4.8	0.8	-0.6	-1.4	-4.1
CC(CCN1CCC(C(O)(c2ccccc2)c2ccccc2)CC1)Oc1ccc(C#N)c(F)c1 (stereo unspecified)	·	·	-3.0	·	·	·	·
Cc1cc(C)nc(NS(=O)(=O)c2ccc(NC(=O)Cc3ccccc3)cc2)n1	1.4	35.0*	0.6	0.9	-2.6	1.8	-12.4
O=C(CSc1nc2ccccc2o1)Nc1ccc(N2CCOCC2)cc1	-0.9	1.6	0.8	2.1	-2.5	·	·
COc1ccccc1N(C)S(=O)(=O)c1ccc(C(=O)OCC(=O)c2c[nH]c3ccccc23)cc1	3.6	39.2*	-4.9	4.5	-2.2	4.5	5.2
Cc1cc(C)cc(C(=O)OCCN(C)C2CN(Cc3cn(Cc4ccccc4F)nn3)S(=O)(=O)C2)c1 (stereo unspecified)	·	·	0.3	·	·	·	·
O=C(Nc1nc2c(s1)CN(Cc1ccccc1)CC2)C1CCC1	3.6	16.8	-2.6	-0.3	-1.2	·	·
CCC(=O)Oc1ccc2c(c1)CCC1C2CC[C@@]2(C)C1CC[C@@H]2OC(=O)CC (stereo partly specified)	·	·	-3.1	·	·	·	·
CCN(CC)CCOc1ccc2c(c1)C(=NO)c1cc(OCCN(CC)CC)ccc1-2	-1.3	-8.9	0.9	1.0	-0.5	·	·
N[C@@H]1[C@@H](O)[C@H](O)[C@@H](CO)O[C@H]1O	·	·	3.7	·	·	·	·
Cc1ccc(-n2nc3c(c2NC(=O)c2ccc(S(=O)(=O)N4CCOCC4)cc2)CSC3)c(C)c1	1.1	32.3*	·	0.9	·	-0.7	-1.9
C[C@H]1CN([C@@H](C)CO)C(=O)c2cccc(NC(=O)Nc3ccc(C(F)(F)F)cc3)c2O[C@@H]1CN(C)Cc1ccc(Cl)c(Cl)c1	2.2	41.4*	-2.8	17.0	-0.5	-2.7	-12.3
COc1ccc(CNC(=O)O[C@H]2CC[C@@]34CCCN3C(=O)CCC[C@H]4[C@H]2C)cc1OC	·	·	4.4	·	·	·	·
O=C(CSc1nnc(-c2cccnc2)o1)Nc1cccc(Cl)c1	-0.6	20.2	0.3	-0.1	0.7	·	·
O=C(Nc1cc(Cl)ccc1-n1cncn1)c1cc(F)c(F)c(F)c1F	1.5	30.6*	2.2	0.0	0.7	24.1*	50.4*
O=C1C(F)=CC(COC(c2ccccc2)(c2ccccc2)c2ccccc2)OC1n1cc(F)c(=O)[nH]c1=O (stereo unspecified)	-5.0	29.5*	3.3	·	-1.0	-2.2	-13.8
CC(=O)CSc1nnc(-c2ccc(S(=O)(=O)N3CCCC3)cc2)n1C	1.8	2.5	-0.9	1.2	1.5	·	·
O=C1CCC(=O)N1CC1CC2CCC1C2 (stereo unspecified)	0.5	36.8*	0.8	-0.6	0.0	1.3	-2.1
Cc1ccccc1CN1[C@@H](C)[C@H](c2ccccc2)Oc2cccc(NCCc3ccccc3)c2S1(=O)=O	·	·	6.9	·	0.9	·	·
COc1ccc(C(=O)CSc2nnc(-c3n[nH]c4c3CCC4)n2N)cc1OC	·	·	-0.8	·	·	·	·
CCOC(=O)c1c(NC(=O)CCC(=O)O)sc2c1CC(C)(C)OC2	-1.0	32.6*	-4.5	-0.6	-4.3	1.9	-1.9
COc1ccc(/C=C/S(=O)(=O)NCc2ccc(F)cc2)c(CNC(=O)OC(C)(C)C)c1	·	·	4.7	·	·	·	·
NC(N)=NS(=O)(=O)c1ccc(N/C=C\C(=O)c2ccncc2)cc1	0.0	30.6*	0.5	2.1	-1.3	-3.0	-27.3
Cc1cccc(NC(=O)CSc2nnc(SCc3ccc(Cl)cc3)s2)c1	·	·	3.9	·	·	·	·
SMILES	MC4R barr agon	MC4R antagonist	Rev-erbA mod	NTR1 ag	PG9 binder	cAMP nonselect	MC4R cAMP antag
CCOC(=O)CSc1nc2c(sc(=S)n2-c2ccc(CC)cc2)c(=O)[nH]1	0.2	30.8*	-3.0	2.2	-2.2	3.1	-4.3
CCCCNC(=O)C1(C)CCCCCN1Cc1cccc2c(OC)cc(C(=O)OCC)cc12 (stereo unspecified)	-1.5	29.7*	3.9	·	0.8	1.2	4.0
O=C(CN1CCN(Cc2ccccc2)CC1)N/N=C\c1ccccc1[N+](=O)[O-]	·	·	0.6	·	·	·	·
COc1ccc(-c2ccc(/C=C3\C(=O)N(c4ccccc4)N=C3c3ccccc3)o2)c([N+](=O)[O-])c1	-3.2	4.2	2.0	-3.5	-1.8	·	·
Cc1cc2nc[nH]c2cc1[N+](=O)[O-]	-0.2	28.7*	4.3	-1.5	-1.7	5.1	2.0
CCOc1ccc(C2C(C(=O)c3ccc(C)o3)=C(O)C(=O)N2c2nc(C)c(C(=O)OC)s2)cc1 (stereo unspecified)	1.0	+	0.2	0.1	0.2	74.5*	143.4*
Cc1nc(N2CCN(c3ccccn3)CC2)c2c(C)c(C(=O)Nc3ccc(F)cc3F)sc2n1	-1.5	-2.4	3.9	3.1	-1.1	·	·
O=C(Nc1nc2cc(Cl)ccc2s1)C1CCCN(S(=O)(=O)c2cccc3cccnc23)C1 (stereo unspecified)	2.9	28.9*	·	-4.8	·	2.5	18.9
CCOc1cc(NC(=S)NCC2CCCO2)c(OCC)cc1NC(=O)c1ccccc1C (stereo unspecified)	-0.5	29.8*	-0.7	10.3	-0.9	-8.3	-16.4
COc1cccc(N2CCN(c3ncnc4c3[nH]c3ccc(F)cc34)CC2C)c1 (stereo unspecified)	21.5*	39.6*	-3.6	-2.6	1.1	26.5*	50.6*
CCN(C(=O)CSc1n[nH]c(-c2cccs2)n1)C1CCS(=O)(=O)C1 (stereo unspecified)	-0.8	29.9*	-5.9	0.9	0.6	-3.6	-2.7
C=C(C)CNC(=S)N/N=C/c1ccc([N+](=O)[O-])cc1	-0.1	30.2*	0.7	0.2	0.4	-0.5	1.6
Cc1nc(SCC(=O)NCCc2ccccc2)c2c(=O)n(C)c(=O)n(C)c2n1	-0.8	13.8	4.8	0.6	-0.3	·	·
CC(=O)Nc1sc2c(c1C#N)CCC2	1.3	-6.3	4.0	-0.5	0.4	·	·
O=C(Nc1ccc(F)cc1)c1nn(-c2ccccc2)c(=O)cc1Cl	-1.3	30.6*	4.2	·	-0.2	29.8*	38.0*
CC1=NNC(=O)/C1=C\c1cn(-c2ccccc2)nc1-c1ccccc1	-3.9	51.1*	-1.0	·	-0.1	26.2*	56.7*
CCOc1ccc(CCNC(=O)CCS(=O)(=O)c2ccc(Br)cc2)cc1OCC	1.0	28.8*	-2.7	1.8	-1.8	0.1	9.8
Cn1c(=O)c(C(=O)COC(=O)c2cc(C(F)(F)F)nc3ccccc23)c(N)n(Cc2ccccc2)c1=O	·	·	-3.8	1.8	0.3	·	·
COc1ccc(OC)c2[nH]c(=O)c(CCNC(=O)C(=O)c3c(C)[nH]c4ccccc34)cc12	1.2	31.4*	-4.2	-2.1	-1.0	3.2	3.7
C#CCNC(=O)C[C@@H]1C(=O)N2CCCC3=C2[C@@]1(C(=O)OC)CCCC3	·	·	-3.6	·	·	·	·
COc1cccc(N2CCN(c3nc(C)cc(C)c3C#N)CC2)c1	0.1	1.1	-2.5	4.0	-1.3	·	·
